MPTP block: inhibitors of mitochondrial permeability transition pore; inhibition, % at 10 µM; 360,000 tested, 1.4% active; AID 602449; isolated mouse mitochondria, Ca2+ swelling absorbance, 30 min;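 active = inhibition of 50% or more, scaled per plate between neutral and stimulator controls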;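 note: 0% = DMSO wells given calcium and 100% = 1 mM EGTA wells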
aDG glyco up: alpha-DG glycosylation activation; 360,000 tested, 0.22% active; Pro5-aDG cells, alpha-DG glycosylation AlphaScreen (IIH6); 0% Pro5, 100% B10-LARGE cell signal; activation, % at 10 µM;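 active = activation of at least 8% versus controls, or a plate z-score of at least 8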;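 note: Pro5 are CHO cells carrying HIG-tagged alpha-DG that lacks glycosylation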
697 NFkB inh: inhibitors of the PMA/ionomycin-induced NF-kB reporter in 697 B cells; 330,000 tested, 0.33% active; inhibition, % at 4 µM; 697 B-cell NF-kB luciferase reporter, 16 h; in the data active = inhibition above about 35%
Jurkat NFkB inh: inhibitors of the PMA/ionomycin-induced NF-kB reporter in Jurkat cells | PMA/ionomycin-induced NF-kB luciferase reporter, luminescence | inhibition, % at 4 µM | 330,000 tested, 0.53% active | AID 435003; in the data active = inhibition above about 50%
NR2E3 ag-1: agonists of human nuclear receptor NR2E3. AID 2300. inhibition of corepressor binding, % at 4.78 µM. GST-NR2E3/biotin-RetCOR TR-FRET, 1536-well. Q9Y5X4. 320,000 tested, 0.12% active;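 active = percent inhibition above the cutoff of mean plus 3 SD of all tested compounds, set per screening campaign, cut at about 20% in these data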;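 note: 0% = DMSO wells and 100% = biotin wells as full block of FRET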
Target sequence (Q9Y5X4 whole entry, looked up): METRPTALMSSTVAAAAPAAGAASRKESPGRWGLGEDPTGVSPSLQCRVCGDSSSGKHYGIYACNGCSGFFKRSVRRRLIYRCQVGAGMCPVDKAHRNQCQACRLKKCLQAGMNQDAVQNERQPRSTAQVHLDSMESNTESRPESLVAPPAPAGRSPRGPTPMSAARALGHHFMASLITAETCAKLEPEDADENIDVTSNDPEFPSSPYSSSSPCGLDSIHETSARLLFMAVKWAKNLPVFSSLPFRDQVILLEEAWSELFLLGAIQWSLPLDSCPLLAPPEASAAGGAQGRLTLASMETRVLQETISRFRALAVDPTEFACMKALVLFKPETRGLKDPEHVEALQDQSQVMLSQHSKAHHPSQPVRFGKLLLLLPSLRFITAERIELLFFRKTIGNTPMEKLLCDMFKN
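Material: NR2E3–RetCOR corepressor complex / Amount: 1.35 nM GST-NR2E3 / Medium: Tris pH 7.5 / Compound: single nominal compound dose of 4.8 µM / Incubation: 5 h at 4 °C / Technique: TR-FRET, Eu(K)-anti-GST donor, streptavidin-D2 acceptor, ex 340, em 617/671 nm / Read-out basis: percent loss of FRET ratio relative to control wells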
NR2E3 ag-2: human photoreceptor-specific nuclear receptor agonism. inhibition of corepressor binding, % at 3.98 µM. 360,000 tested, 0.35% active. Q9Y5X4. CHO-S Gal4-NCOR/VP16-NR2E3 two-hybrid, luciferase;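 active = inhibition above the mean of all tested compounds plus 3 SD, cut at about 70% in these data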;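 note: 0% = DMSO with NR2E3 transfected cells and 100% = cells lacking NR2E3 construct; higher means lower luciferase signal from less NR2E3 corepressor binding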
MPTP counter: mitochondrial membrane potential, counter-screen | shares compounds with MPTP block | isolated mitochondria, Rhodamine 123 fluorescence | inhibition, % at 10 µM | 5,000 tested, 78% active; in the data active = inhibition above about 22%;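 note: 0% = DMSO vehicle and 100% = positive control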
MPTP swell DR: MPTP inhibition, dose response swelling confirmation; 780 tested, 58% active; shares compounds with MPTP block; isolated mitochondria swelling, absorbance; IC50, µM; in the data active = IC50 below about 20 µM
MPTP counter DR: active in counter-screen for permeability transition pore inhibitors. IC50, µM. isolated mitochondria counterscreen, fluorescence read-out. shares compounds with MPTP block. 780 tested, 49% active; in the data active = IC50 below about 80 µM
Numbers without * were called inactive; i = inactive; nt = no result shown. Compounds with a hit are over-represented: about 2.4% of the library has one in this group of screens.

SMILES	MPTP block	aDG glyco up	697 NFkB inh	Jurkat NFkB inh	NR2E3 ag-1	NR2E3 ag-2	MPTP counter	others
COC(=O)C1CN(C(=O)C(C)Oc2ccccc2F)c2ccccc2O1 (stereo unspecified)	0	0	-27	-45	-3	-13	nt
COc1cc(CNCCO)cc(Cl)c1OCc1ccc(Cl)cc1Cl	97*	-1	1	-10	-2	6	-12
CCCCN(C1CCS(=O)(=O)C1)S(=O)(=O)c1cccs1 (stereo unspecified)	-1	0	5	0	6	-4	nt
COc1ccc(NC(=O)c2c(Nc3ccccc3)sc(C(=O)c3ccc(F)cc3)c2N)cc1	92*	1	4	-3	6	31	83*
CCCC(=O)NC(NC(=S)Nc1ccc(S(N)(=O)=O)cc1)C(Cl)(Cl)Cl (stereo unspecified)	0	0	-3	5	1	7	nt
S=C(Nc1ccc(Cl)cc1)Nc1cccc2cnccc12	102*	2	-4	27	0	-27	93*
FC(F)(F)c1nnc(-c2ccccc2)nc1Oc1ccc(Cl)cc1Cl	71*	0	2	-17	4	-8	1	MPTP swell DR=14*;MPTP counter DR=>80
COC(=O)c1c(C)oc2ccc(NS(=O)(=O)c3cccs3)cc12	92*	2	-21	10	0	32	57*
O=C(Nc1ccc(Cl)cc1)OCCn1nnnc1C(c1ccccc1Cl)N1CCOCC1 (stereo unspecified)	72*	0	6	6	-1	-20	85*
C[C@H](NC(=O)C1CCN(S(=O)(=O)c2ccccc2)CC1)C(=O)NCc1cccc(C(F)(F)F)c1	1	0	2	24	-2	-12	nt
COc1ccc(OC)c(NC(=O)c2ccc(Cl)cc2)c1	-1	0	6	1	1	-1	nt
Cc1ccc(Cl)cc1N1CCN(C(=O)c2cc3c(=O)[nH]c4ccccc4c3n2C)CC1	57*	4	-45	16	2	-5	-4	MPTP swell DR=>100;MPTP counter DR=>80
Cc1nn(S(=O)(=O)c2ccc(Cl)cc2)c(C)c1Sc1ccc([N+](=O)[O-])cc1	61*	0	nt	nt	-3	-39	41*
COc1cccc(Nc2nc3ccccc3nc2NS(=O)(=O)c2cccs2)c1	58*	0	5	8	0	32	71*
O=C(c1cc(Cl)cc(Cl)c1)N1CCN(c2cc(C(F)(F)F)nc3ccccc23)CC1	4	0	-27	4	1	-3	nt
CN1CCN(c2ccc(Cl)cc2NC(=O)/C=C/c2cccc(F)c2)CC1	74*	4	5	12	1	-16	-23	MPTP swell DR=6.8*;MPTP counter DR=>80
COc1ccccc1Nc1nc(NCc2ccco2)c2ccccc2n1	71*	0	-31	-21	0	10	84*
Cc1ccccc1OCCCSc1nc2ccccc2[nH]1	68*	1	-14	1	-2	-13	99*
CCC(C)(C)c1ccc(OCC(=O)Nc2ccncc2)cc1	105*	0	-22	3	8	-6	81*
OC(CNCCC(c1ccccc1)c1ccccc1)COc1ccccc1 (stereo unspecified)	77*	0	8	7	2	18	15	MPTP swell DR=2.9*;MPTP counter DR=18*
CCOC(=O)C1=C(COC(=O)COc2ccc(OCC)cc2)NC(=O)NC1C (stereo unspecified)	1	0	-1	1	-2	-10	nt
N#CCC(CNc1ncc(C(F)(F)F)cc1Cl)OC(=O)c1ccc(Cl)cc1 (stereo unspecified)	1	0	-2	43	1	-2	nt
COC(=O)/C=C1/SC(=Nc2ccc(Cl)c(Cl)c2)NC1=O	58*	0	11	-11	2	-5	25*
COc1ccccc1NC(=S)N(Cc1ccco1)Cc1cc2cccc(C)c2[nH]c1=O	0	0	2	1	3	-2	nt
COC(=O)c1[nH]c(C)c(/C(O)=C2\C(=O)C(=O)N(CCN(C)C)C2c2cccs2)c1C (stereo unspecified)	1	0	8	-2	5	-6	nt
SMILES	MPTP block	aDG glyco up	697 NFkB inh	Jurkat NFkB inh	NR2E3 ag-1	NR2E3 ag-2	MPTP counter	others
O=C(Nc1ccc(Cl)cc1)N1CCC(c2ccccc2)C1 (stereo unspecified)	86*	0	-153	-122	4	-170	91*
O=C(COc1ccc([N+](=O)[O-])cc1)NNC(=O)Nc1ccc([N+](=O)[O-])cc1	67*	0	13	-3	-2	-2	96*
COCCNC(=O)CN1C(=O)NC2(CCCc3cc(OC)ccc32)C1=O (stereo unspecified)	2	0	0	16	-4	-18	nt
Cc1noc(C)c1S(=O)(=O)N1CCN(c2ccc(Cl)cc2)CC1	0	0	-3	4	1	-11	nt
CN(C)c1ccc(/C=C(/NC(=O)c2ccccc2)C(=O)NCCCn2ccnc2)cc1	1	0	-17	-4	-3	2	nt
CN(CC(=O)Nc1ccc(F)cc1)C(=O)COc1ccc([N+](=O)[O-])cc1Cl	0	0	12	-7	4	-13	nt
CC(Sc1nnc2ccccn12)C(=O)Nc1ccc2c(c1)OCCO2 (stereo unspecified)	0	0	2	-19	-2	-10	nt
COc1cc2c(cc1OC)C(c1cccc(Br)c1)CC(=O)N2 (stereo unspecified)	0	0	-13	-14	nt	-25	nt
O=C1CC(c2ccc3ccccc3c2)NN1 (stereo unspecified)	-1	0	9	-4	4	-6	nt
Cc1cccc(CC(=O)Nc2sc(C(C)C)cc2C(=O)N2CCOCC2)c1	1	5	13	0	1	-10	nt
Cc1c(CN2CCN(CC(C)C)C(CCO)C2)[nH]c2ccc(Cl)cc12 (stereo unspecified)	1	0	4	7	1	6	nt
O=[N+]([O-])c1ccc(Cl)c2cccnc12	0	0	6	-1	2	-3	nt
CCOC(=O)CSc1nnc(NCC(=O)OC(C)C)c(=O)[nH]1	63*	0	-1	-8	1	-7	-2	MPTP swell DR=>100;MPTP counter DR=>80
Cn1c(SCc2cccc([N+](=O)[O-])c2)nc2c(c1=O)SCC2	58*	1	-20	13	-2	33	49*
COc1ccc(NS(=O)(=O)c2ccc(N3CCOCC3)c(NC(=O)c3ccc(F)cc3)c2)cc1	73*	0	-12	20	0	29	17	MPTP swell DR=>100;MPTP counter DR=>80
COc1ccc(NC(=O)Nc2ccc(C)cc2OC(F)F)cc1OC	52*	1	-20	-12	0	-10	36*
O=C(Cc1cccc(NC(=O)C2CCCN(C(=O)C3CCC3)C2)c1)Nc1ccc(C(=O)N2CCCCC2)cc1 (stereo unspecified)	-1	0	nt	nt	nt	-8	nt
CC(=O)Nc1cccc(NC(=O)c2ccccc2Cl)c1	-2	0	nt	nt	nt	16	nt
